Source: PubChem BioAssay (Sanford-Burnham Center for Chemical Genomics)
hIAP block: blocks human intestinal alkaline phosphatase; P09923; purified IAP, CDP-Star luminescence, 30 min; inhibition, % at 10 µM; 0.12% of 330,000 active; AID 2544;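 active = inhibition reaching a set limit with compound at 10 µM in the primary screen, cut at about 35% in these data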;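 also: plate controls were DMSO wells with enzyme for no effect and no-enzyme buffer wells for full effect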
Target sequence (P09923 whole entry, looked up): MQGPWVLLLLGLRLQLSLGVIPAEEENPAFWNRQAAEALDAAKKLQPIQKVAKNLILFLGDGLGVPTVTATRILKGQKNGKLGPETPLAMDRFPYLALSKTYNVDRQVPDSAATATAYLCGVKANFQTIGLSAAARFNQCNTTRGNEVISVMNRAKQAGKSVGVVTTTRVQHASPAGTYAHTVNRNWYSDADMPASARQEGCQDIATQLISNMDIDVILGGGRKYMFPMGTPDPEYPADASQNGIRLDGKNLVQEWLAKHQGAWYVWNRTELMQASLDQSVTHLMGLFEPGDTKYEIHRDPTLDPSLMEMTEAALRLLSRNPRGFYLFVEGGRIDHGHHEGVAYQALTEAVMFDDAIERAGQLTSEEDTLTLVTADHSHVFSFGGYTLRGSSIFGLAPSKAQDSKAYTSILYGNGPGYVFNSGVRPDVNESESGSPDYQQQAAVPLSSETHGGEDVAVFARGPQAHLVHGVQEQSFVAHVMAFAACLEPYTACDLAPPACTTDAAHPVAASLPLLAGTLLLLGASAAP
bIAP inhibitor: intestinal alkaline phosphatase (bovine) inhibition; purified bovine IAP, CDP-star luminescence, 30 min; inhibition, % at 20 µM; 190,000 tested, under 10 active; AID 1019;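 active = over 50% inhibition of intestinal alkaline phosphatase at 20 µM in the single-dose screen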
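Assay system – bovine IAP enzyme · Quantity – bovine IAP at 1/65,000,000 final dilution · Detection – CDP-star luminescence signal · Times – 30 min reaction at room temperature · Also added – CDP-star substrate at 30 µM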
mIAP block: blocks mouse intestinal alkaline phosphatase; purified mouse IAP, CDP-Star luminescence, 30 min; inhibition, % at 10 µM; 0.2% of 330,000 active; AID 2806;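 active = inhibition of at least 40% at 10 µM in the primary screen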;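 also: plate controls were DMSO with enzyme for no effect and no enzyme wells for full effect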
hIAP activ: human IAP activation; activation factor at 10 µM; 0.16% of 330,000 active; AID 2524; P09923; purified human IAP, CDP-Star luminescence, 30 min; stronger effect = higher value; 1 = vehicle-only enzyme, 0 = enzyme-free background;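 active = activation factor of the enzyme at least 2-fold when tested at 20 µM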
bIAP activator: increases bovine intestinal alkaline phosphatase activity. purified bovine IAP, CDP-star luminescence, 30 min; stronger effect = higher value; fold of DMSO-control signal, blank-subtracted. activation factor at 20 µM. 0.17% of 200,000 active;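 active = activation factor of 2 or more at 20 µM, a signal rise over negative controls twice the positive control's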
mIAP activ: mouse IAP activation. muIAP, CDP-Star luminescence, 30 min; stronger effect = higher value; 1 = vehicle-only enzyme signal, 0 = enzyme-free wells. activation factor at 10 µM. 0.24% of 330,000 active. AID 2805;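 active = activation factor of at least 2 at 20 µM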
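also added = chemiluminescent substrate CDP-Star | test system = mouse IAP enzyme | signal = chemiluminescence readout | compound = DMSO-dissolved test compounds | incubation = 30 min at room temperature | benchmarks = DMSO wells, no-enzyme wells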
Active calls of the source: *; i = inactive; x = no result given. Sampled rows, rich in hits. Any-hit rate of the full collection: about 0.72%.

SMILES	hIAP block	bIAP inhibitor	mIAP block	hIAP activ	bIAP activator	mIAP activ
COc1ccc(-c2[nH]ncc2C2N=C(N)Nc3nc4ccccc4n32)cc1 (stereo unspecified)	-57	-120	-24	1.6	2.2*	1.2
Cc1ccccc1CSCC(=O)NCc1ccco1	6	-124	-1	0.94	2.2*	1
O=C(Cc1cccs1)NCCSc1c(-c2ccc(Cl)cc2)[nH]c2ccccc12	10	-5	-154	0.9	1.1	2.5*
COCC(C)NS(=O)(=O)c1ccc(C(=O)NC(Cc2ccccc2)c2ccccc2)cc1 (stereo unspecified)	0	x	-106	1	x	2.1*
COc1ccc(OC)c(NC(=S)NCCCN2CCOCC2)c1	1	-140	-9	0.99	2.4*	1.1
COc1ccc(CNC(=O)COC(=O)CCN2C(=O)C3CC=CCC3C2=O)cc1OC (stereo unspecified)	-8	x	15	1.1	x	0.85
O=C(Cc1ccc(Br)cc1)Nc1nc2ccccc2[nH]1	-56	x	3	1.6	x	0.97
C[C@H](CO)N1C[C@H](C)[C@@H](CN(C)S(=O)(=O)c2cccs2)Oc2c(NC(=O)Nc3ccc4c(c3)OCO4)cccc2C1=O	4	x	-16	0.96	x	1.2
CCn1c(NCc2cc(Br)ccc2NS(=O)(=O)c2ccc(C)cc2)nc2ccccc21	-7	-45	-110	1.1	1.5	2.1*
CCOc1ccc(OCC)c(NC(=O)Nc2ccc3c(c2)N(C)C(=O)CS3)c1	9	-45	-138	0.91	1.5	2.4*
N#CC1(NC(=O)CSc2n[nH]c(-c3ccccc3)n2)CCCCC1	1	x	-4	0.99	x	1
NC1=NC(=O)C2(COC(c3cccnc3)OC2)S1 (stereo unspecified)	18	-2	0	0.82	1	1
Cc1nn(Cc2cccc(Oc3ccccc3)c2)c(C)c1NC(=O)NC12CC3CC(CC(C3)C1)C2	4	0	i	0.96	1	6.8*
CCN(c1ccccc1)S(=O)(=O)c1ccc(OC)c(NC(=O)COc2ccc(C(C)=O)cc2)c1	-7	x	6	1.1	x	0.94
C=CCn1c(N2CCN(c3ccc(OC)cc3)CC2)nc2c1c(=O)[nH]c(=O)n2C	-3	2	-7	1	1	1.1
O=C(N/N=C/c1ccccc1Br)c1cccc(S(=O)(=O)N2CCOCC2)c1	-9	x	-11	1.1	x	1.1
Cc1ccc(NC(=S)NCCSc2ccc(Cl)cc2)c(C)c1	0	-15	-99	1	1.1	2
Cc1ccc(-n2cc(CN(C)Cc3ncc[nH]3)c(-c3cccc(C)c3)n2)cc1	-43	-253	-4	1.4	3.5*	1
COc1ccc(S(=O)(=O)Nc2ccccn2)cc1C(=O)Nc1ccccc1	-5	x	2	1.1	x	0.98
CC(=O)c1ccc(OCc2ccc(Oc3c(Cl)cccc3[N+](=O)[O-])cc2)cc1	-204	9	10	3*	0.9	0.9
COc1ccc(C(CCc2ccc(C)o2)NC(=O)Nc2ccc(OC)cc2OC)cc1 (stereo unspecified)	17	-12	-104	0.83	1.1	2*
N#Cc1cc2c(nc1SCc1ccccc1)CCCCC2	24	36	-1	0.76	0.6	1
Fc1cc(Br)ccc1NC(=S)NCCc1ccccc1	-8	8	-119	1.1	0.9	2.2*
S=C(NCC1CCCO1)Nc1ccc(Cl)c(Cl)c1 (stereo unspecified)	2	10	-18	0.98	0.9	1.2
COc1ccc(CNc2ncnc3c2[nH]c2cc(OC)c(OC)cc23)cc1	-6	x	-85	1.1	x	1.8
SMILES	hIAP block	bIAP inhibitor	mIAP block	hIAP activ	bIAP activator	mIAP activ
C/C(=N\NC(=O)C1CCCC1)c1ccc(C(C)C)cc1	-13	x	-3	1.1	x	1
COc1ccc(NC(=O)NC2(C)CCS(=O)(=O)C2)cc1 (stereo unspecified)	-2	x	-8	1	x	1.1
CCOC(=O)c1ccc(NC(=O)NC2CC3CCC(C2)N3Cc2nnnn2Cc2ccco2)cc1 (stereo unspecified)	-53	-27	-124	1.5	1.3	2.2*
O=C(NC1CC2CCCC(C1)N2C1CC1)NC12CC3CC(CC(C3)C1)C2 (stereo unspecified)	x	-214	x	x	3.1*	x
C#CCOCCOCCOCCNc1nc(N2CCN(C(=O)C([C@@H](C)CC)n3cc(C(N)COC(=O)C(F)(F)F)nn3)CC2)nc(N2CCN(C(=O)C([C@@H](C)CC)n3cc(C(N)CC(C)C)nn3)CC2)n1 (stereo partly specified)	9	x	-5	0.91	x	1.1
COC(=O)Cc1ccc(NC(=S)NCCSc2ccc(Cl)cc2)cc1	-15	x	-78	1.1	x	1.8
O=C(Nc1ccc(Oc2ccc(NC(=O)Nc3ccccc3Cl)cc2)cc1)Nc1ccccc1Cl	-1	x	-102	1	x	2*
O=c1cc(-c2ccccc2)oc2cc(O)c(O)c(O)c12	-22	x	5	1.2	x	0.95
COc1ccc(CNC(=O)Nc2cccc3ccccc23)cc1	5	-21	-106	0.95	1.2	2.1*
CCOCCCNC(=S)N1C2CCC1CC(NC(=O)Nc1ccc(C(=O)OCC)cc1)C2 (stereo unspecified)	-38	-38	-120	1.4	1.4	2.2*
C[C@H](CO)N1C[C@H](C)[C@H](CN(C)Cc2ccccc2)Oc2c(NC(=O)Nc3ccc(F)cc3)cccc2C1=O	4	x	-70	0.96	x	1.7
COc1ccccc1CCCNC(=O)C1CCC(=O)N(CCc2ccc(Cl)cc2)C1 (stereo unspecified)	-18	x	-4	1.2	x	1
Cn1c(-c2ccc3c(c2)OCO3)cnc1NCc1ccc(Cl)cc1	7	i	9	0.93	6.4*	0.91
Cc1ccc(NC(=S)Nc2ccc(OC(F)F)c(Cl)c2)cc1Cl	x	22	x	x	0.8	x
O=C(NCCc1ccccc1)c1cc(-c2ccccc2)c(N2CCOCC2)s1	-16	x	-181	1.2	x	2.8*
O=C(Nc1ccccc1)Nc1nc(-c2ccc(F)c(F)c2)cs1	-11	x	-147	1.1	x	2.5*
O=C(CSc1nnc(CCc2nc3ccccc3[nH]2)n1-c1ccccc1)NCc1ccco1	10	-151	-7	0.9	2.5*	1.1
CC(C)c1ccc(NC(=S)NC2CCCCCC2)cc1	-26	1	-224	1.3	1	3.2*
COc1cc(/C=C2\SC(=S)N(Nc3ccccc3)C2=O)cc(OC)c1OC	5	7	40*	0.95	0.9	0.6
CCc1ccc(OCC(=O)N/N=C(\C)c2ccc(-n3ccnc3)cc2)cc1	-14	-100	7	1.1	2*	0.93
COc1ccc(Cl)c(N2CCN(CCCNC(=O)Nc3ccc(C)cc3)CC2)c1	14	-119	-79	0.86	2.2*	1.8
Cc1ccc(-n2c(C)cc(C3N=C(N)Nc4nc5ccccc5n43)c2C)c(C)c1 (stereo unspecified)	-18	i	-84	1.2	7*	1.8
